{"source": "ChEMBL document CHEMBL2021795", "about": "“Novel epigallocatechin gallate (EGCG) analogs activate AMP-activated protein kinase pathway and target cancer stem cells” (2012)", "key": {"MDA-MB-231 [1]": {"tested_on": "MDA-MB-231", "assay": "Induction of AMPKalpha phosphorylation at T172 residue in human MDA-MB-231 cells at 20 uM after 3 hrs by Western blotting analysis relative to control", "format": "cell-based", "outline": "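MDA-MB-231 cells in DMEM/F12 (1:1) with 10% FBS at 37°C, 5% CO2. Compounds were given at 20 μM, metformin at 10 mM, for 3 h. Whole-cell lysates were run on SDS–PAGE, blotted to nitrocellulose and probed for phospho-AMPKα (T172), with ECL detection. Phospho-AMPKα was normalized to β-actin.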"}, "MDA-MB-231 [2]": {"tested_on": "MDA-MB-231", "assay": "Inhibition of mammosphere formation in human MDA-MB-231 cells at 20 uM after 7 days by inverted phase-contrast microscopy", "format": "functional", "conditions": "MDA-MB-231, 168 h", "outline": "(§1)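 Single MDA-MB-231 cells were seeded at 1,000 cells/well in ultra-low-attachment 6-well plates. Sphere medium was DMEM/F12 1:1 with B-27, N-2 and penicillin/streptomycin, topped up every 3–4 days. Cells were exposed to compounds or metformin for 7 days. Spheres were collected by centrifugation (300 g, 5 min) and counted under an inverted phase-contrast microscope. Mean of three experiments.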"}, "MDA-MB-231 [3]": {"tested_on": "MDA-MB-231", "assay": "Inhibition of mammosphere formation in human MDA-MB-231 cells at 10 uM after 7 days by inverted phase-contrast microscopy", "format": "functional", "conditions": "MDA-MB-231, 168 h", "outline": "as §1"}, "MDA-MB-231 [4]": {"tested_on": "MDA-MB-231", "assay": "Antiproliferative activity against human MDA-MB-231 cells after 24 hrs by MTT assay", "format": "functional, cell-based", "outline": "(§2)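 MDA-MB-231 cells were grown in 96-well plates to 70–80% confluency. Compounds or metformin were added for 24 h at 37°C, then MTT read-out. Samples were run in triplicate in three independent experiments. Data are mean ± SD, expressed as percent of untreated control (100%).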"}, "[5]": {"assay": "Activation of AMPKalpha in human MDA-MB-231 cells assessed as suppression of mTOR pathway measuring decrease in p70-S6K T389 phosphorylation at 5 to 40 uM after 3 hrs by Western blotting analysis relative to control", "format": "cell-based"}, "MDA-MB-231 [6]": {"tested_on": "MDA-MB-231", "assay": "Induction of AMPKalpha-mediated up-regulation of p21 in human MDA-MB-231 cells at 5 to 40 uM after 3 hrs by Western blotting analysis relative to control", "format": "cell-based", "outline": "(§3)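 MDA-MB-231 cells grown in DMEM/F12 (1:1) with 10% FBS, penicillin/streptomycin at 37°C, 5% CO2. Exposed to compounds over a concentration series for 3 h. Whole-cell extracts were separated by SDS–PAGE and transferred to nitrocellulose. Blots were probed with the indicated antibodies (p-AMPKα, p-Raptor, p21, β-actin) and detected by ECL. p-AMPKα was normalized to β-actin.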"}, "MDA-MB-231 [7]": {"tested_on": "MDA-MB-231", "assay": "Cytotoxicity against human MDA-MB-231 cells assessed as CD44+high/CD24-low cells after 48 hrs by FACS-flow cytometry (reference value: 45%)", "format": "functional, cell-based", "outline": "(§4)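 MDA-MB-231 cells were cultured 5 days on low-adherent plates in sphere medium. Spheres were dissociated with accutase (37°C, 5 min), reseeded and treated with compounds for 48 h. Cells were detached with 0.02% EDTA/PBS and stained with anti-CD44-FITC and anti-CD24-PE or isotype controls for 30 min at 4°C in the dark. The CD44high/CD24low fraction was measured by flow cytometry. Mean of three experiments.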"}, "MDA-MB-231 [8]": {"tested_on": "MDA-MB-231", "assay": "Induction of AMPKalpha phosphorylation at T172 residue in human MDA-MB-231 cells after 3 hrs by Western blotting analysis relative to control", "format": "cell-based", "outline": "as §3"}, "MDA-MB-231 [9]": {"tested_on": "MDA-MB-231", "assay": "Activation of AMPKalpha in human MDA-MB-231 cells assessed as increase in Raptor S792 phosphorylation after 3 hrs by Western blotting analysis relative to control", "format": "cell-based", "outline": "as §3"}, "MDA-MB-231 [10]": {"tested_on": "MDA-MB-231", "assay": "Cytotoxicity against human MDA-MB-231 cells assessed as CD44+high/CD24-low cells at 20 uM after 48 hrs by FACS-flow cytometry (reference value: 45%)", "format": "functional", "outline": "as §4"}, "MDA-MB-231 [11]": {"tested_on": "MDA-MB-231", "assay": "Cytotoxicity against human MDA-MB-231 cells assessed as CD44+high/CD24-low cells at 10 uM after 48 hrs by FACS-flow cytometry (reference value: 45%)", "format": "functional", "outline": "as §4"}, "MDA-MB-231 [12]": {"tested_on": "MDA-MB-231", "assay": "Antiproliferative activity against human MDA-MB-231 cells at 1 to 20 mM after 24 hrs by MTT assay", "format": "functional, cell-based", "outline": "as §2"}, "MDA-MB-231 [13]": {"tested_on": "MDA-MB-231", "assay": "Inhibition of mammosphere formation in human MDA-MB-231 cells at 5 mM after 7 days by inverted phase-contrast microscopy", "format": "functional", "conditions": "MDA-MB-231, 168 h", "outline": "as §1"}, "MDA-MB-231 [14]": {"tested_on": "MDA-MB-231", "assay": "Inhibition of mammosphere formation in human MDA-MB-231 cells at 10 mM after 7 days by inverted phase-contrast microscopy", "format": "functional", "conditions": "MDA-MB-231, 168 h", "outline": "as §1"}, "MDA-MB-231 [15]": {"tested_on": "MDA-MB-231", "assay": "Induction of AMPKalpha phosphorylation at T172 residue in human MDA-MB-231 cells at 10 mM after 3 hrs by Western blotting analysis relative to control", "format": "cell-based", "outline": "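MDA-MB-231 human breast cancer cells grown in DMEM/F12 (1:1) with 10% FBS, penicillin and streptomycin at 37°C, 5% CO2. Treated for 3 h, then whole-cell extracts separated by SDS–PAGE, blotted to nitrocellulose and detected by ECL. Phospho-AMPKα (T172) band normalized to β-actin.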"}}, "note": "Calls of active or inactive are those of the source. The calls are words filed in the database; no cut-off is given here."}
{"smiles": "O=C(O[C@@H]1Cc2c(O)cc(O)cc2O[C@@H]1c1cc(O)c(O)c(O)c1)c1cc(O)c(O)c(O)c1", "note": "[EPIGALOCATECHIN GALLATE]", "values": [{"measurement": "fold change (FC)", "setting": "MDA-MB-231 [1]", "value": 3.9}, {"measurement": "inhibition at 20 µM", "setting": "MDA-MB-231 [2]", "value": 51.3, "unit": "%"}, {"measurement": "inhibition at 10 µM", "setting": "MDA-MB-231 [3]", "value": 20.1, "unit": "%"}, {"measurement": "Activity", "setting": "MDA-MB-231 [4]", "value": "Active"}]}
{"smiles": "CC(=O)Nc1ccc(C(=O)O[C@H]2Cc3ccccc3C[C@H]2OC(=O)c2ccc(NC(C)=O)cc2)cc1", "values": [{"measurement": "fold change (FC)", "setting": "MDA-MB-231 [1]", "value": 6}]}
{"smiles": "Nc1ccc(C(=O)O[C@H]2Cc3ccccc3C[C@H]2OC(=O)c2ccc(N)cc2)cc1", "values": [{"measurement": "fold change (FC)", "setting": "MDA-MB-231 [1]", "value": 13.7}, {"measurement": "Activity", "setting": "[5]", "value": "Active"}, {"measurement": "Activity", "setting": "MDA-MB-231 [6]", "value": "Active"}, {"measurement": "inhibition at 20 µM", "setting": "MDA-MB-231 [2]", "value": 73.3, "unit": "%"}, {"measurement": "inhibition at 10 µM", "setting": "MDA-MB-231 [3]", "value": 52.2, "unit": "%"}, {"measurement": "Activity", "setting": "MDA-MB-231 [4]", "value": "Dose-dependent effect"}, {"measurement": "Activity", "setting": "MDA-MB-231 [7]", "value": "Dose-dependent effect"}, {"measurement": "Activity", "setting": "MDA-MB-231 [8]", "value": "Dose-dependent effect"}, {"measurement": "Activity", "setting": "MDA-MB-231 [9]", "value": "Dose-dependent effect"}, {"measurement": "Activity", "setting": "MDA-MB-231 [10]", "value": 13.9, "unit": "%"}, {"measurement": "Activity", "setting": "MDA-MB-231 [11]", "value": 25.6, "unit": "%"}]}
{"smiles": "CC(=O)Oc1cc(OC(C)=O)c2c(c1)O[C@H](c1cc(OC(C)=O)c(OC(C)=O)c(OC(C)=O)c1)[C@H](OC(=O)c1cc(OC(C)=O)c(OC(C)=O)c(OC(C)=O)c1)C2", "values": [{"measurement": "fold change (FC)", "setting": "MDA-MB-231 [1]", "value": 3.9}]}
{"smiles": "O=C(O[C@H]1Cc2ccccc2C[C@H]1OC(=O)c1cc(O)c(Br)c(O)c1)c1cc(O)c(Br)c(O)c1", "values": [{"measurement": "fold change (FC)", "setting": "MDA-MB-231 [1]", "value": 13.5}, {"measurement": "Activity", "setting": "[5]", "value": "Active"}, {"measurement": "Activity", "setting": "MDA-MB-231 [6]", "value": "Active"}, {"measurement": "inhibition at 20 µM", "setting": "MDA-MB-231 [2]", "value": 66.7, "unit": "%"}, {"measurement": "inhibition at 10 µM", "setting": "MDA-MB-231 [3]", "value": 45.1, "unit": "%"}, {"measurement": "Activity", "setting": "MDA-MB-231 [4]", "value": "Dose-dependent effect"}, {"measurement": "Activity", "setting": "MDA-MB-231 [7]", "value": "Dose-dependent effect"}, {"measurement": "Activity", "setting": "MDA-MB-231 [8]", "value": "Dose-dependent effect"}, {"measurement": "Activity", "setting": "MDA-MB-231 [9]", "value": "Dose-dependent effect"}, {"measurement": "Activity", "setting": "MDA-MB-231 [10]", "value": 18, "unit": "%"}, {"measurement": "Activity", "setting": "MDA-MB-231 [11]", "value": 30.5, "unit": "%"}]}
{"smiles": "O=C(O[C@H]1Cc2ccccc2C[C@H]1OC(=O)c1cc(O)c(O)c(O)c1)c1cc(O)c(O)c(O)c1", "values": [{"measurement": "fold change (FC)", "setting": "MDA-MB-231 [1]", "value": 5.1}]}
{"smiles": "O=C(O[C@H]1Cc2ccccc2C[C@H]1OC(=O)c1cc(O)cc(O)c1)c1cc(O)cc(O)c1", "values": [{"measurement": "fold change (FC)", "setting": "MDA-MB-231 [1]", "value": 5.1}]}
{"smiles": "CN(C)C(=N)NC(=N)N", "note": "[METFORMIN]", "values": [{"measurement": "Activity", "setting": "MDA-MB-231 [12]", "value": "Active"}, {"measurement": "inhibition at 5000 µM", "setting": "MDA-MB-231 [13]", "value": 41.4, "unit": "%"}, {"measurement": "inhibition at 10000 µM", "setting": "MDA-MB-231 [14]", "value": 67.6, "unit": "%"}, {"measurement": "fold change (FC)", "setting": "MDA-MB-231 [15]", "value": 6.3}]}
